Measurements from ChEMBL document CHEMBL1129275, “Synthesis and in vitro and in vivo characteristics of an iodinated analogue of the beta-adrenoceptor antagonist carazolol” (J Med Chem, 1996).

Columns and labels:
Oryctolagus cuniculus [1] = assay: Cerebral biodistribution pattern of [123I]- ligand was evaluated in hypothalamus of anesthetized rabbit after Intravenous injection of 50 uCi after 30 min; format: ADME, organism-based; conditions: in vivo, 0.5 h
Procedure, shortened: (§1)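 Male New Zealand white rabbits (2.5–3.5 kg), anesthetized with xylazine 5 mg/kg plus ketamine 30 mg/kg im, given 50 µCi radioligand (specific activity >5000 Ci/mmol) iv via ear vein. Euthanized at set times by pentobarbital 200 mg/kg im, n = 3/time point. Organs removed and weighed, gamma-counted, decay/weight corrected; expressed as % ID x kg body weight/g tissue, mean ± SEM.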

Oryctolagus cuniculus [2] = assay: Biodistribution pattern of [123I]- ligand was evaluated in lung of anesthetized rabbit after Intravenous injection of 50 uCi after 5 min; format: ADME, organism-based; conditions: in vivo
Procedure, shortened: (§2)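 Male New Zealand white rabbits, 2.5–3.5 kg, anesthetized with 5 mg/kg xylazine plus 30 mg/kg ketamine im. Each received 50 uCi radioligand (specific activity > 5000 Ci/mmol) iv via ear vein. Animals were killed with 200 mg/kg pentobarbital im at the set time. Blood was drawn by intracardiac puncture and organs weighed. Gamma counting was decay-corrected, expressed as %ID x kg body weight/g tissue, mean ± SEM, n = 3/time point.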

Oryctolagus cuniculus [3] = assay: Biodistribution pattern of [123I]- ligand was evaluated in blood of anesthetized rabbit after Intravenous injection of 50 uCi after 5 min; format: ADME, organism-based; conditions: in vivo; procedure, shortened: as §2
Oryctolagus cuniculus [4] = assay: Biodistribution pattern of [123I]- ligand was evaluated in intestine of anesthetized rabbit after Intravenous injection of 50 uCi after 24 hr; format: ADME, organism-based; conditions: in vivo; procedure, shortened: as §2
Oryctolagus cuniculus [5] = assay: Biodistribution pattern of [123I]- ligand was evaluated in spleen of anesthetized rabbit after Intravenous injection of 50 uCi after 4 hr; format: ADME, organism-based; conditions: in vivo; procedure, shortened: as §1
Oryctolagus cuniculus [6] = assay: Biodistribution pattern of [123I]- ligand was evaluated in fat of anesthetized rabbit after Intravenous injection of 50 uCi after 6 hr; format: ADME, organism-based, Adipose tissue; conditions: in vivo; procedure, shortened: as §2
Oryctolagus cuniculus [7] = assay: Biodistribution pattern of [123I]- ligand was evaluated in lung of anesthetized rabbit after Intravenous injection of 50 uCi after 1 hr; format: ADME, organism-based; conditions: in vivo; procedure, shortened: as §2
Oryctolagus cuniculus [8] = assay: Biodistribution pattern of [123I]- ligand was evaluated in muscle of anesthetized rabbit after Intravenous injection of 50 uCi after 24 hr; format: ADME, organism-based, Muscle tissue; conditions: in vivo; procedure, shortened: as §2
Oryctolagus cuniculus [9] = assay: Cerebral biodistribution pattern of [123I]- ligand was evaluated in frontal cortex of anesthetized rabbit after Intravenous injection of 50 uCi after 4 hr; format: ADME, organism-based; conditions: in vivo; procedure, shortened: as §1
Oryctolagus cuniculus [10] = assay: Biodistribution pattern of [123I]- ligand was evaluated in blood of anesthetized rabbit after Intravenous injection of 50 uCi after 30 min; format: ADME, organism-based; conditions: in vivo, 0.5 h; procedure, shortened: as §2
Oryctolagus cuniculus [11] = assay: Biodistribution pattern of [123I]- ligand was evaluated in liver of anesthetized rabbit after Intravenous injection of 50 uCi after 5 min; format: ADME, organism-based; conditions: in vivo; procedure, shortened: as §2
Oryctolagus cuniculus [12] = assay: Cerebral biodistribution pattern of [123I]- ligand was evaluated in hypothalamus of anesthetized rabbit after Intravenous injection of 50 uCi after 6 hr; format: ADME, organism-based; conditions: in vivo; procedure, shortened: as §1
Oryctolagus cuniculus [13] = assay: Cerebral biodistribution pattern of [123I]- ligand was evaluated in pituitary gland of anesthetized rabbit after Intravenous injection of 50 uCi after 6 hr; format: ADME, organism-based; conditions: in vivo; procedure, shortened: as §1
Oryctolagus cuniculus [14] = assay: Biodistribution pattern of [123I]- ligand was evaluated in left atrial muscle of anesthetized rabbit after Intravenous injection of 50 uCi after 5 min; format: ADME, organism-based, Muscle tissue; conditions: in vivo; procedure, shortened: as §2
Oryctolagus cuniculus [15] = assay: Biodistribution pattern of [123I]- ligand was evaluated in right atrial muscle of anesthetized rabbit after Intravenous injection of 50 uCi after 30 min; format: ADME, organism-based, Muscle tissue; conditions: in vivo, 0.5 h; procedure, shortened: as §1
Oryctolagus cuniculus [16] = assay: Biodistribution pattern of [123I]- ligand was evaluated in fat of anesthetized rabbit after Intravenous injection of 50 uCi after 2 hr; format: ADME, organism-based, Adipose tissue; conditions: in vivo; procedure, shortened: as §2
Oryctolagus cuniculus [17] = assay: Cerebral biodistribution pattern of [123I]- ligand was evaluated in hypothalamus of anesthetized rabbit after Intravenous injection of 50 uCi after 5 min; format: ADME, organism-based; conditions: in vivo; procedure, shortened: as §1
Oryctolagus cuniculus [18] = assay: Cerebral biodistribution pattern of [123I]- ligand was evaluated in striatum of anesthetized rabbit after Intravenous injection of 50 uCi after 24 hr; format: ADME, organism-based; conditions: in vivo; procedure, shortened: as §1
Oryctolagus cuniculus [19] = assay: Biodistribution pattern of [123I]- ligand was evaluated in muscle of anesthetized rabbit after Intravenous injection of 50 uCi after 1 hr; format: ADME, organism-based, Muscle tissue; conditions: in vivo; procedure, shortened: as §2
Oryctolagus cuniculus [20] = assay: Cerebral biodistribution pattern of [123I]- ligand was evaluated in frontal cortex of anesthetized rabbit after Intravenous injection of 50 uCi after 2 hr; format: ADME, organism-based; conditions: in vivo; procedure, shortened: as §1
Oryctolagus cuniculus [21] = assay: Cerebral biodistribution pattern of [123I]- ligand was evaluated in pituitary gland of anesthetized rabbit after Intravenous injection of 50 uCi after 5 min; format: ADME, organism-based; conditions: in vivo; procedure, shortened: as §1
Oryctolagus cuniculus [22] = assay: Biodistribution pattern of [123I]- ligand was evaluated in right ventricular muscle of anesthetized rabbit after Intravenous injection of 50 uCi after 6 hr; format: ADME, organism-based, Muscle tissue; conditions: in vivo; procedure, shortened: as §1
Oryctolagus cuniculus [23] = assay: Biodistribution pattern of [123I]- ligand was evaluated in liver of anesthetized rabbit after Intravenous injection of 50 uCi after 4 hr; format: ADME, organism-based; conditions: in vivo; procedure, shortened: as §2
Oryctolagus cuniculus [24] = assay: Biodistribution pattern of [123I]- ligand was evaluated in right atrial muscle of anesthetized rabbit after Intravenous injection of 50 uCi after 2 hr; format: ADME, organism-based, Muscle tissue; conditions: in vivo; procedure, shortened: as §1
Oryctolagus cuniculus [25] = assay: Biodistribution pattern of [123I]- ligand was evaluated in spleen of anesthetized rabbit after Intravenous injection of 50 uCi after 6 hr; format: ADME, organism-based; conditions: in vivo; procedure, shortened: as §1
Oryctolagus cuniculus [26] = assay: […] biodistribution pattern of [123I]- ligand was evaluated in kidney of anesthetized rabbit after Intravenous injection of 50 uCi after 2 hr; format: ADME, organism-based; conditions: in vivo; procedure, shortened: as §1
Oryctolagus cuniculus [27] = assay: Biodistribution pattern of [123I]- ligand was evaluated in fat of anesthetized rabbit after Intravenous injection of 50 uCi after 5 min; format: ADME, organism-based, Adipose tissue; conditions: in vivo; procedure, shortened: as §2
Oryctolagus cuniculus [28] = assay: Biodistribution pattern of [123I]- ligand was evaluated in blood of anesthetized rabbit after Intravenous injection of 50 uCi after 2 hr; format: ADME, organism-based; conditions: in vivo; procedure, shortened: as §2
Oryctolagus cuniculus [29] = assay: Biodistribution pattern of [123I]- ligand was evaluated in left atrial muscle of anesthetized rabbit after Intravenous injection of 50 uCi after 6 hr; format: ADME, organism-based, Muscle tissue; conditions: in vivo; procedure, shortened: as §2
Oryctolagus cuniculus [30] = assay: Cerebral biodistribution pattern of [123I]- ligand was evaluated in cerebellum of anesthetized rabbit after Intravenous injection of 50 uCi after 2 hr; format: ADME, organism-based; conditions: in vivo; procedure, shortened: as §1
Oryctolagus cuniculus [31] = assay: Biodistribution pattern of [123I]- ligand was evaluated in right ventricular muscle of anesthetized rabbit after Intravenous injection of 50 uCi after 4 hr; format: ADME, organism-based, Muscle tissue; conditions: in vivo; procedure, shortened: as §1
Oryctolagus cuniculus [32] = assay: Cerebral biodistribution pattern of [123I]- ligand was evaluated in striatum of anesthetized rabbit after Intravenous injection of 50 uCi after 6 hr; format: ADME, organism-based; conditions: in vivo; procedure, shortened: as §1
Oryctolagus cuniculus [33] = assay: Biodistribution pattern of [123I]- ligand was evaluated in left atrial muscle of anesthetized rabbit after Intravenous injection of 50 uCi after 24 hr; format: ADME, organism-based, Muscle tissue; conditions: in vivo; procedure, shortened: as §2
Oryctolagus cuniculus [34] = assay: Cerebral biodistribution pattern of [123I]- ligand was evaluated in hypothalamus of anesthetized rabbit after Intravenous injection of 50 uCi after 4 hr; format: ADME, organism-based; conditions: in vivo; procedure, shortened: as §1
Oryctolagus cuniculus [35] = assay: Biodistribution pattern of [123I]- ligand was evaluated in muscle of anesthetized rabbit after Intravenous injection of 50 uCi after 6 hr; format: ADME, organism-based, Muscle tissue; conditions: in vivo; procedure, shortened: as §1
Oryctolagus cuniculus [36] = assay: Biodistribution pattern of [123I]- ligand was evaluated in left ventricular muscle of anesthetized rabbit after Intravenous injection of 50 uCi after 2 hr; format: ADME, organism-based, Muscle tissue; conditions: in vivo; procedure, shortened: as §2
Oryctolagus cuniculus [37] = assay: Biodistribution pattern of [123I]- ligand was evaluated in spleen of anesthetized rabbit after Intravenous injection of 50 uCi after 30 min; format: ADME, organism-based; conditions: in vivo, 0.5 h; procedure, shortened: as §1
Oryctolagus cuniculus [38] = assay: Biodistribution pattern of [123I]- ligand was evaluated in kidney of anesthetized rabbit after Intravenous injection of 50 uCi after 4 hr; format: ADME, organism-based; conditions: in vivo; procedure, shortened: as §2

CC(C)(/C=C/I)NC[C@H](O)COc1cccc2[nH]c3ccccc3c12
ID x kg of body weight/g of tissue (Oryctolagus cuniculus [1]): 0.09% | ID x kg of body weight/g of tissue (Oryctolagus cuniculus [2]): 5.75% | ID x kg of body weight/g of tissue (Oryctolagus cuniculus [3]): 0.03% | ID x kg of body weight/g of tissue (Oryctolagus cuniculus [4]): 0.02% | ID x kg of body weight/g of tissue (Oryctolagus cuniculus [5]): 0.1% | ID x kg of body weight/g of tissue (Oryctolagus cuniculus [6]): 0.02% | ID x kg of body weight/g of tissue (Oryctolagus cuniculus [7]): 1.43% | ID x kg of body weight/g of tissue (Oryctolagus cuniculus [8]): 0.05% | ID x kg of body weight/g of tissue (Oryctolagus cuniculus [9]): 0.06% | ID x kg of body weight/g of tissue (Oryctolagus cuniculus [10]): 0.02% | ID x kg of body weight/g of tissue (Oryctolagus cuniculus [11]): 0.14% | ID x kg of body weight/g of tissue (Oryctolagus cuniculus [12]): 0.03% | ID x kg of body weight/g of tissue (Oryctolagus cuniculus [13]): 0.06% | ID x kg of body weight/g of tissue (Oryctolagus cuniculus [14]): 0.36% | ID x kg of body weight/g of tissue (Oryctolagus cuniculus [15]): 0.15% | ID x kg of body weight/g of tissue (Oryctolagus cuniculus [16]): 0.04% | ID x kg of body weight/g of tissue (Oryctolagus cuniculus [17]): 0.25% | ID x kg of body weight/g of tissue (Oryctolagus cuniculus [18]): 0.02% | ID x kg of body weight/g of tissue (Oryctolagus cuniculus [19]): 0.07% | ID x kg of body weight/g of tissue (Oryctolagus cuniculus [20]): 0.09% | ID x kg of body weight/g of tissue (Oryctolagus cuniculus [21]): 0.5% | ID x kg of body weight/g of tissue (Oryctolagus cuniculus [22]): 0.08% | ID x kg of body weight/g of tissue (Oryctolagus cuniculus [23]): 0.04% | ID x kg of body weight/g of tissue (Oryctolagus cuniculus [24]): 0.13% | ID x kg of body weight/g of tissue (Oryctolagus cuniculus [25]): 0.07% | ID x kg of body weight/g of tissue (Oryctolagus cuniculus [26]): 0.11% | ID x kg of body weight/g of tissue (Oryctolagus cuniculus [27]): 0.008% | ID x kg of body weight/g of tissue (Oryctolagus cuniculus [28]): 0.01% | ID x kg of body weight/g of tissue (Oryctolagus cuniculus [29]): 0.1% | ID x kg of body weight/g of tissue (Oryctolagus cuniculus [30]): 0.15% | ID x kg of body weight/g of tissue (Oryctolagus cuniculus [31]): 0.12% | ID x kg of body weight/g of tissue (Oryctolagus cuniculus [32]): 0.04% | ID x kg of body weight/g of tissue (Oryctolagus cuniculus [33]): 0.03% | ID x kg of body weight/g of tissue (Oryctolagus cuniculus [34]): 0.03% | ID x kg of body weight/g of tissue (Oryctolagus cuniculus [35]): 0.04% | ID x kg of body weight/g of tissue (Oryctolagus cuniculus [36]): 0.2% | ID x kg of body weight/g of tissue (Oryctolagus cuniculus [37]): 0.41% | ID x kg of body weight/g of tissue (Oryctolagus cuniculus [38]): 0.05%
